In assay [1] the test system is MCF7. Put plainly: Rate of inhibition of MCF-7 tumor cell growth at a concentration of 1.0 uM. The class given is functional, Homo sapiens.
For assay [2], the system named is P388. Put plainly: In vitro rate of inhibition of P388 tumor cell growth at 10E-8 mol/L. It counts as functional, Mus musculus. Conditions: at 0.01 µM.
Assay [3] relates to A549. Put plainly: Inhibitory concentration of compound against A-549 cell line. It counts as functional, cell-based. Conditions: Homo sapiens. The method in brief: (§1)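 A-549 tumour cell growth inhibition was measured in vitro by the SRB (sulforhodamine B) method.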
For assay [4], the system named is Bel-7402. Put plainly: Rate of inhibition of Bel-7402 tumor cell growth at a concentration of 1.25 uM. The class given is functional, Homo sapiens.
In assay [5] the test system is MCF7. Put plainly: Rate of inhibition of MCF-7 tumor cell growth at a concentration of 0.5 uM. The class given is functional, Homo sapiens.
Assay [6] relates to Bel-7402. Put plainly: Rate of inhibition of Bel-7402 tumor cell growth at a concentration of 2.5 uM. It counts as functional, Homo sapiens.
The test system of assay [7] is A549. Put plainly: Rate of inhibition of A-549 tumor cell growth at a concentration of 1 uM. It counts as functional, Homo sapiens. The procedure, abridged: as §1
For assay [8], the system named is A549. Put plainly: In vitro rate of inhibition of A-549 tumor cell growth at 10E-6 mol/L. The class given is functional, Homo sapiens. To be noted: at 1 µM.
The subject of assay [9] is Bel-7402. Put plainly: Rate of inhibition of Bel-7402 tumor cell growth at a concentration of 0.313 uM. The class given is functional, Homo sapiens.
In assay [10] the test system is A549. Put plainly: Rate of inhibition of A-549 tumor cell growth at a concentration of 0.125 uM. It counts as functional, Homo sapiens. The method in brief:
as §1

Assay [11] deals with Bel-7402. Put plainly: Inhibitory concentration of compound against Bel-7402 cell line. The class given is functional, cell-based. To be noted: Homo sapiens.
The test system of assay [12] is A549. Put plainly: Rate of inhibition of A-549 tumor cell growth at a concentration of 0.5 uM. It counts as functional, Homo sapiens. The procedure, abridged: as §1
Assay [13] deals with P388. Put plainly: In vitro rate of inhibition of P388 tumor cell growth at 10E-5 mol/L. The class given is functional, Mus musculus. To be noted: at 10 µM.
The test system of assay [14] is Bel-7402. Put plainly: Rate of inhibition of Bel-7402 tumor cell growth at a concentration of 5.0 uM. The class given is functional, Homo sapiens.
The subject of assay [15] is P388. Put plainly: Rate of inhibition of P388 tumor cell growth at a concentration of 0.195 uM. The class given is functional, Mus musculus. The method in brief: (§2)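 P-388 tumour cell growth inhibition was read out in vitro by the MTT method.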
Assay [16] concerns P388. Put plainly: In vitro rate of inhibition of P388 tumor cell growth at 10E-4 mol/L. It counts as functional, Mus musculus. To be noted: at 100 µM.
Assay [17] has as its system A549. Put plainly: In vitro rate of inhibition of A-549 tumor cell growth at 10E-5 mol/L. The class given is functional, Homo sapiens. Conditions: at 10 µM.
Assay [18] concerns P388. Put plainly: Rate of inhibition of P388 tumor cell growth at a concentration of 0.781 uM. The class given is functional, Mus musculus. The procedure, abridged: as §2
For assay [19], the system named is Bel-7402. Put plainly: Rate of inhibition of Bel-7402 tumor cell growth at a concentration of 0.625 uM. It counts as functional, Homo sapiens.
Assay [20] deals with A549. Put plainly: In vitro rate of inhibition of A-549 tumor cell growth at 10E-4 mol/L. It counts as functional, Homo sapiens. Conditions: at 100 µM.
For assay [21], the system named is A549. Put plainly: Rate of inhibition of A-549 tumor cell growth at a concentration of 0.0625 uM. The class given is functional, Homo sapiens. The method in brief: as §1
In assay [22] the test system is MCF7. Put plainly: Rate of inhibition of MCF-7 tumor cell growth at a concentration of 0.25 uM. It counts as functional, Homo sapiens.
In assay [23] the test system is P388. Put plainly: Rate of inhibition of P388 tumor cell growth at a concentration of 3.125 uM. The class given is functional, Mus musculus. The method in brief: as §2
The subject of assay [24] is P388. Put plainly: Rate of inhibition of P388 tumor cell growth at a concentration of […] uM. It counts as functional, Mus musculus. The procedure, abridged: as §2
Assay [25] relates to P388. Put plainly: In vitro rate of inhibition of P388 tumor cell growth at 10E-6 mol/L. Conditions: at 1 µM. It counts as functional, Mus musculus.
In assay [26] the test system is MCF7. Put plainly: Rate of inhibition of MCF-7 tumor cell growth at a concentration of 0.125 uM. It counts as functional, Homo sapiens.
In assay [27] the test system is MCF7. Put plainly: Inhibitory concentration of compound against MCF-7 cell line. The class given is functional, cell-based. Conditions: Homo sapiens.
For assay [28], the system named is A549. Put plainly: In vitro rate of inhibition of A-549 tumor cell growth at 10E-8 mol/L. It counts as functional, Homo sapiens. To be noted: at 0.01 µM.
In assay [29] the test system is P388. Put plainly: Inhibitory concentration of compound against P388 tumor cell growth. It counts as functional, cell-based. Conditions: Mus musculus. The procedure, abridged: as §2
Assay [30] concerns A549. Put plainly: Rate of inhibition of A-549 tumor cell growth at a concentration of 0.25 uM. It counts as functional, Homo sapiens. The method in brief: as §1
The test system of assay [31] is P388. Put plainly: Rate of inhibition of P388 tumor cell growth at a concentration of 1.563 uM. It counts as functional, Mus musculus. The procedure, abridged: as §2
For assay [32], the system named is A549. Put plainly: In vitro rate of inhibition of A-549 tumor cell growth at 10E-7 mol/L. It counts as functional, Homo sapiens. To be noted: at 0.1 µM.
The subject of assay [33] is P388. Put plainly: In vitro rate of inhibition of P388 tumor cell growth at 10E-7 mol/L. The class given is functional, Mus musculus. To be noted: at 0.1 µM.

The structures appear in SMILES notation.

On to `CC1=NN(C(=O)Nc2cccc(C)c2)C(C)=NN1C(=O)Nc1cccc(C)c1`, for which the Rate of inhibition with MCF7 [1] is 71.2%; with P388 [2], 96.8%; in the assay with Bel-7402 [4], 77.8%; in the assay with MCF7 [5] it was 64.3%; in the assay with Bel-7402 [6] it was 89%; with A549 [7], 93.6%. The Rate of inhibition in the assay with A549 [8] is listed as 80.3%; with Bel-7402 [9], 27.4%; in the assay on A549 [10], 0%; with A549 [12], 36.6%; in the assay on P388 [13] it was 96.8%; in the assay on Bel-7402 [14], 87.8%. Also, the Rate of inhibition is reported as 2.3% in the assay on P388 [15]; 96.8% in the assay with P388 [16]; 83.3% with A549 [17]; 83.1% in the assay with P388 [18]; 54.2% in the assay with Bel-7402 [19]; 84.8% in the assay on A549 [20]. The Rate of inhibition in the assay on A549 [21] was 0%; in the assay on MCF7 [22], 35.7%; with P388 [23], 97.3%; in the assay on P388 [24], 55.4%; in the assay on P388 [25], 98.4%; in the assay with MCF7 [26] it was 1.1%. Moreover, the Rate of inhibition was 80.3% in the assay on A549 [28]; 0% in the assay on A549 [30]; 91.1% in the assay with P388 [31]; 81.8% with A549 [32]; 96.8% in the assay with P388 [33]. The IC50 in the assay on A549 [3] came out at 700 nM; in the assay with Bel-7402 [11], 600 nM; in the assay on MCF7 [27] it was 500 nM; with P388 [29], 600 nM.

As for `CCOC(=O)N1C(c2ccccc2)=NN=C(c2ccccc2)N1C(=O)OCC`, the Rate of inhibition is listed as 2.8% in the assay with P388 [2]; 0% in the assay on A549 [8]; 35.6% in the assay on P388 [13]; 93.9% in the assay with P388 [16]; 10.8% with A549 [17]; 95.3% with A549 [20]. Besides, the Rate of inhibition in the assay on P388 [25] was 7%; in the assay on A549 [28] it was 0%; with A549 [32], 0%; in the assay with P388 [33], 4.9%.

For `CCOC(=O)c1cccc(NC(=O)N2N=C(C)N(C(=O)Nc3cccc(C(=O)OCC)c3)N=C2C)c1`, the Rate of inhibition was 0% with P388 [2]; 6.8% in the assay with A549 [8]; 0% with P388 [13]; 46.3% in the assay with P388 [16]; 12.5% in the assay on A549 [17]; 67% in the assay on A549 [20]. The Rate of inhibition in the assay on P388 [25] was determined as 0%; in the assay on A549 [28], 1.1%; in the assay on A549 [32] it was 5.7%; with P388 [33] it was 0%.

(Values after ChEMBL document CHEMBL1147590, “Synthesis and antitumor activity of s-tetrazine derivatives” (Bioorg Med Chem Lett, 2004).)
